Test results as given in ChEMBL document CHEMBL4002548 (Eur J Med Chem, 2017).

Experiments:
KG-1 = test: Antiproliferative activity against FGFR1-translocated human KG1 cells after 72 hrs by CCK8/SRB assay; type: functional, cell-based; details: KG-1, 72 h
How it was run: (§1)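 Cells seeded, then exposed next day to a range of compound concentrations for 72 h. Proliferation read by sulforhodamine B or CCK-8. IC50 obtained by four-parameter concentration–response curve fitting from two separate experiments. BaF3 lines stably express constitutively active TEL-FGFR4, TEL-KDR, CCDC6-RET or CCDC6-RET-V804M.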

[1] = molecular target: Vascular endothelial growth factor receptor 2 (Homo sapiens, UniProt P35968); test: Inhibition of recombinant KDR (unknown origin) using poly (Glu, Tyr) 4:1 after 60 mins by ELISA method
Sequence of Vascular endothelial growth factor receptor 2 (P35968 whole entry): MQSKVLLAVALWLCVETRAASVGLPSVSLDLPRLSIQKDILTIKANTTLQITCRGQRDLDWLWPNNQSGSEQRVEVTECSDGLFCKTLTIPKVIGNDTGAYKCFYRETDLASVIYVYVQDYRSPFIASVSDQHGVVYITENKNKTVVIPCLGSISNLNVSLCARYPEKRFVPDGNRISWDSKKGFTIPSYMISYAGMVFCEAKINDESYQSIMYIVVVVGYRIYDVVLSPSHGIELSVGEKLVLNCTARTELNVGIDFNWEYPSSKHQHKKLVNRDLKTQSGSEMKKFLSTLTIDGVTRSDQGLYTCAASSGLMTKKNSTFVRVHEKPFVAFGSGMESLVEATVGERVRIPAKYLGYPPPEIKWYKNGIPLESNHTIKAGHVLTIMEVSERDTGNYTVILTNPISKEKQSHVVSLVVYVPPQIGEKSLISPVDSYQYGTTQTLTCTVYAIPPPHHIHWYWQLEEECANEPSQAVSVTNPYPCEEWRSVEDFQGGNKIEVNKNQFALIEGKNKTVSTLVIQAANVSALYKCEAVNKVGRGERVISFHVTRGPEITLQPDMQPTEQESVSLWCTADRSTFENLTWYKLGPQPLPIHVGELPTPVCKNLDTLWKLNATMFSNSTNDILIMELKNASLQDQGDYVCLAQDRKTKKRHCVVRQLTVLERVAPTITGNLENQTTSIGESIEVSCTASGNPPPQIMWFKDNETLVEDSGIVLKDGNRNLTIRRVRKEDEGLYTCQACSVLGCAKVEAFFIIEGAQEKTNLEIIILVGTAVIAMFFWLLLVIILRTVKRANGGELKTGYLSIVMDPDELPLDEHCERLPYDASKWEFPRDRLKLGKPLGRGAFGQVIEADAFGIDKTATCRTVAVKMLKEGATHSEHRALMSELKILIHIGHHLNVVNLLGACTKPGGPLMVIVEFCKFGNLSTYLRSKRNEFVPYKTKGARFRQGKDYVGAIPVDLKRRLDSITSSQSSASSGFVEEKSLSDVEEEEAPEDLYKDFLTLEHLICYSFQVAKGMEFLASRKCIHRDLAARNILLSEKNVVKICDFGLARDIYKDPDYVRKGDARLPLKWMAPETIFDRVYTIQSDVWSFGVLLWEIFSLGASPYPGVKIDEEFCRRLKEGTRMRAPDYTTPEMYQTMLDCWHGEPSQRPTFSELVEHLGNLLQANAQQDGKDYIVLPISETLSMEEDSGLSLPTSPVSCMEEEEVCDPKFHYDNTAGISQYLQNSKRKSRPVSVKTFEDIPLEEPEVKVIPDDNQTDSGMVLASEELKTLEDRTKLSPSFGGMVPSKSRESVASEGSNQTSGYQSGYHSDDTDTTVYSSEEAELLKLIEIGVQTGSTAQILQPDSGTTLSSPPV

NCI-H1581 [2] = test: Antitumor activity against FGFR1-amplified human NCI-H1581 cells xenografted in nude mouse assessed as tumor growth inhibition at 20 mg/kg, po qd administered for 10 days and measured on day 10 post last dose relative to vehicle-treated control; type: functional; details: 240 h, read-out: TGI
How it was run: (§2)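 Male nude mice, 4-6 weeks old, kept under SPF conditions. Tumours grown s.c. from 5×10^6 cells, then passaged as 1 mm³ fragments by trocar. Randomised at 120–150 mm³ (n=6 treated, 12 vehicle). Compound given orally once daily, 10 days for NCI-H1581 and 18 days for SNU16. Calipers twice weekly; V = L×W²/2. TGI taken on final day from volume change versus vehicle.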

[3] = molecular target: T1, Fibroblast growth factor receptor 1 (Homo sapiens, UniProt P11362); test: Inhibition of recombinant FGFR1 (unknown origin) using poly (Glu, Tyr) 4:1 after 60 mins by ELISA method
Target sequence in this assay (P11362 whole entry): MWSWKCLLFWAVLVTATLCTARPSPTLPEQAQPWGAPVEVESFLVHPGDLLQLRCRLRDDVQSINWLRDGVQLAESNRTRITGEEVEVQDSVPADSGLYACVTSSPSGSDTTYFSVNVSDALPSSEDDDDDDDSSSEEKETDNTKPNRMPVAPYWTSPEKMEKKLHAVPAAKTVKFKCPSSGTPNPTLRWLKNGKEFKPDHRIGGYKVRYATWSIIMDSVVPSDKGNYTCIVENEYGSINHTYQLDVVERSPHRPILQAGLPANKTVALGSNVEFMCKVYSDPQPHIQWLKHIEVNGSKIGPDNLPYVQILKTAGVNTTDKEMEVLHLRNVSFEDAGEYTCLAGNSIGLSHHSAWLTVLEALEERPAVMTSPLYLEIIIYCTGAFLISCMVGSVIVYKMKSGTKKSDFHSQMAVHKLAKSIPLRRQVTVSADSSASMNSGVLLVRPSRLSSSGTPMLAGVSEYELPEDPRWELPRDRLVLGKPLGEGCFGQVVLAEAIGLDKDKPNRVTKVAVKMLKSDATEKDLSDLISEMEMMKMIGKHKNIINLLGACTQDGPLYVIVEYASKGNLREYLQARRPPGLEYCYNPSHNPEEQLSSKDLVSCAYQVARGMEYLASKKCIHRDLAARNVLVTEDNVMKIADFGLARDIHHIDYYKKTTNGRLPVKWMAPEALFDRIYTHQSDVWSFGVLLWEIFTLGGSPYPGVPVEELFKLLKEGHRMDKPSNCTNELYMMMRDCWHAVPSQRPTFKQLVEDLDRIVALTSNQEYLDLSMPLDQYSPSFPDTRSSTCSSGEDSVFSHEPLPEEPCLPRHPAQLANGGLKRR

SNU-16 [4] = test: Antiproliferative activity against FGFR2-amplified human SNU16 cells after 72 hrs by CCK8/SRB assay; type: functional, cell-based; details: SNU-16, 72 h; how it was run: as §1
SNU-16 [5] = test: Antitumor activity against FGFR2-amplified human SNU16 cells xenografted in nude mouse assessed as tumor growth inhibition at 30 mg/kg, po qd administered for 18 days and measured on day 18 post last dose relative to vehicle-treated control; type: functional; details: SNU-16, po, 432 h, read-out: TGI; how it was run: as §2
RT-112 = test: Antiproliferative activity against FGFR3-amplified human RT112 cells after 72 hrs by CCK8/SRB assay; type: functional, cell-based; details: RT-112, 72 h; how it was run: as §1
BaF3 [6] = test: Antiproliferative activity against mouse BAF3 cells expressing CCDC6-RET […] mutant after 72 hrs by CCK8/SRB assay; type: functional, cell-based; details: BaF3, 72 h; how it was run: as §1
NCI-H1581 [7] = test: Antiproliferative activity against FGFR1-amplified human NCI-H1581 cells after 72 hrs by CCK8/SRB assay; details: NCI-H1581, 72 h
[8] = Inhibition of recombinant RET […] mutant (unknown origin) using poly (Glu,Tyr) 4:1 as substrate after 60 mins by ELISA; parameters: species or system Homo sapiens
How it was run: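 Poly(Glu,Tyr) 4:1 pre-coated at 20 µg/mL as substrate. Reaction with 10 µmol/L ATP in HEPES pH 7.4 buffer containing MgCl2, MnCl2, Na3VO4 and DTT; compound in 1% DMSO, with 1% DMSO as negative control; started by adding kinase. Run 60 min at 37 °C. Phosphotyrosine detected with PY99 and HRP anti-mouse IgG, o-phenylenediamine colour read at 490 nm. IC50 from inhibition curves, two separate experiments.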

[9] = molecular target: T1, Fibroblast growth factor receptor 1; test: Inhibition of FGFR1 phosphorylation in FGFR1 translocated human KG1 cells after 2 hrs by Western blot method
How it was run: (§3)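 KG1 cells treated with a range of compound concentrations for 2 h at 37 °C, then lysed in 1× SDS sample buffer. Lysates resolved by SDS–PAGE and blotted. Probes: phospho-FGFR1, FGFR, phospho-PLCγ, PLCγ, phospho-ERK1/2, ERK1/2, with GAPDH as loading control. Detection by HRP secondary and enhanced chemiluminescence.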
Target sequence in this assay (P11362 22-822 limits assumed): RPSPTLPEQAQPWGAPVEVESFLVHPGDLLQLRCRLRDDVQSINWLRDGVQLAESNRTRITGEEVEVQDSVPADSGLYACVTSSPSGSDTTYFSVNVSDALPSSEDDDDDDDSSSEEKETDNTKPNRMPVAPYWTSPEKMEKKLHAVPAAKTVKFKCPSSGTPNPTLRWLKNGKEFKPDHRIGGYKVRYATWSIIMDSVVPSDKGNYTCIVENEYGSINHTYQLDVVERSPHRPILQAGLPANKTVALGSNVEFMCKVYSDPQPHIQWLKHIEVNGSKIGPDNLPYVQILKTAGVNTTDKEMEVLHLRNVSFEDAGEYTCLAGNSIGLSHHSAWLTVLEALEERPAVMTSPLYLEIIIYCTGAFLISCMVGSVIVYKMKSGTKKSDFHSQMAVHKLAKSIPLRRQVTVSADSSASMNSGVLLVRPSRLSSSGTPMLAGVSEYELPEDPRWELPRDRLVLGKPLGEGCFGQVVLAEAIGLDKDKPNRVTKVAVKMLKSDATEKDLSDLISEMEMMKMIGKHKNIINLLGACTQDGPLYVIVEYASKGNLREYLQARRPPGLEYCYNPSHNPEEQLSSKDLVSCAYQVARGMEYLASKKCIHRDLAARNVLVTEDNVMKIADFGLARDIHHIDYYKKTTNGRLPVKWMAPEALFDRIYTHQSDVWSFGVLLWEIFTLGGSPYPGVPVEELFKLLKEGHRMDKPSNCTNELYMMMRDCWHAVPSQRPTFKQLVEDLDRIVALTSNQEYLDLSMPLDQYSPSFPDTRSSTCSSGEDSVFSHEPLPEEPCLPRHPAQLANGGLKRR

SNU-16 [10] = test: Antitumor activity against FGFR2-amplified human SNU16 cells xenografted in nude mouse assessed as tumor growth inhibition at 20 mg/kg, po qd administered for 18 days and measured on day 18 post last dose relative to vehicle-treated control; type: functional; details: SNU-16, po, 432 h, read-out: TGI; how it was run: as §2
BaF3 [11] = test: Antiproliferative activity against mouse BAF3 cells expressing CCDC6-RET fusion protein after 72 hrs by CCK8/SRB assay; type: functional, cell-based; details: BaF3, 72 h; how it was run: as §1
[12] = molecular target: Platelet-derived growth factor receptor alpha (Homo sapiens, UniProt P16234); test: Inhibition of recombinant PDGFRalpha (unknown origin) using poly (Glu,Tyr) 4:1 as substrate after 60 mins by ELISA
[13] = molecular target: Epidermal growth factor receptor (Homo sapiens, UniProt P00533); test: Inhibition of recombinant EGFR (unknown origin) using poly (Glu,Tyr) 4:1 as substrate after 60 mins by ELISA
[14] = molecular target: T1, Fibroblast growth factor receptor 1; test: Inhibition of FGFR1 in FGFR1 translocated human KG1 cells assessed as suppression of phosphorylated ERK after 2 hrs by Western blot analysis; how it was run: as §3
Target sequence in this assay (P11362 22-822 limits assumed): as above

[15] = molecular target: Fibroblast growth factor receptor 4 (Homo sapiens, UniProt P22455); test: Inhibition of recombinant FGFR4 (unknown origin) using poly (Glu,Tyr) 4:1 as substrate after 60 mins by ELISA
[16] = molecular target: Vascular endothelial growth factor receptor 1 (Homo sapiens, UniProt P17948); test: Inhibition of recombinant VEGFR1 (unknown origin) using poly (Glu,Tyr) 4:1 as substrate after 60 mins by ELISA
[17] = AUC (0 to 24 hrs) in mouse at 10 mg/kg, po; type: ADME, organism-based; parameters: time < 24 hr, dose 10 mg/kg, route oral; details: in vivo
[18] = molecular target: Tyrosine-protein kinase ABL1 (Homo sapiens, UniProt P00519); test: Inhibition of recombinant ABL (unknown origin) using poly (Glu,Tyr) 4:1 as substrate after 60 mins by ELISA
[19] = molecular target: T1, Fibroblast growth factor receptor 1; test: Inhibition of FGFR1 in FGFR1 translocated human KG1 cells assessed as suppression of PLCgamma phosphorylation after 2 hrs by Western blot analysis; how it was run: as §3
Target sequence in this assay (P11362 22-822 limits assumed): as above

[20] = molecular target: Fibroblast growth factor receptor 3 (Homo sapiens, UniProt P22607); test: Inhibition of recombinant FGFR3 (unknown origin) using poly (Glu,Tyr) 4:1 as substrate after 60 mins by ELISA
Sequence of Fibroblast growth factor receptor 3 (P22607 whole entry, the tested form may be a part): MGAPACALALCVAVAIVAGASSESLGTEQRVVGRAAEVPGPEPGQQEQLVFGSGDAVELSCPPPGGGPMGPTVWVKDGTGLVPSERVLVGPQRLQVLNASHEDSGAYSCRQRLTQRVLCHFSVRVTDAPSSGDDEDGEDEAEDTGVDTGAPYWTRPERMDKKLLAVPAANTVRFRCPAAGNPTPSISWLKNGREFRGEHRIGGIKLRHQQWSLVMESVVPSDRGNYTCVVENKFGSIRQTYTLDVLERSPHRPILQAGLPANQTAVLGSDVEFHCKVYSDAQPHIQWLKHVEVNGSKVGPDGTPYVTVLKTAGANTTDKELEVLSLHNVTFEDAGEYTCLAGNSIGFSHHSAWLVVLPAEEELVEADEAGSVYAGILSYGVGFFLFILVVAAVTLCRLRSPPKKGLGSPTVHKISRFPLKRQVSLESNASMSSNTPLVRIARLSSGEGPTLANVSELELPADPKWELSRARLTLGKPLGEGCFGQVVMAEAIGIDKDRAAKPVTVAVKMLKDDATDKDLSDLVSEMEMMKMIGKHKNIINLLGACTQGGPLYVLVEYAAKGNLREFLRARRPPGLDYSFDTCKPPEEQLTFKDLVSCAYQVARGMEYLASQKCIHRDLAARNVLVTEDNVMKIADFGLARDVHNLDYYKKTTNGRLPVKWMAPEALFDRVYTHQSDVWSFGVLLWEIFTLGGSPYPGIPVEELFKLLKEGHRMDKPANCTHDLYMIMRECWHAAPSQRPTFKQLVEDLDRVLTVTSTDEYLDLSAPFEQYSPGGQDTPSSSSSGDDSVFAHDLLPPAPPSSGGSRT

BaF3 [21] = test: Antiproliferative activity against mouse BAF3 cells expressing TEL-KDR fusion protein after 72 hrs by CCK8/SRB assay; type: functional, cell-based; details: BaF3, 72 h; how it was run: as §1
[22] = molecular target: Platelet-derived growth factor receptor beta (Homo sapiens, UniProt P09619); test: Inhibition of recombinant PDGFRbeta (unknown origin) using poly (Glu,Tyr) 4:1 as substrate after 60 mins by ELISA
Sequence of Platelet-derived growth factor receptor beta (P09619 whole entry): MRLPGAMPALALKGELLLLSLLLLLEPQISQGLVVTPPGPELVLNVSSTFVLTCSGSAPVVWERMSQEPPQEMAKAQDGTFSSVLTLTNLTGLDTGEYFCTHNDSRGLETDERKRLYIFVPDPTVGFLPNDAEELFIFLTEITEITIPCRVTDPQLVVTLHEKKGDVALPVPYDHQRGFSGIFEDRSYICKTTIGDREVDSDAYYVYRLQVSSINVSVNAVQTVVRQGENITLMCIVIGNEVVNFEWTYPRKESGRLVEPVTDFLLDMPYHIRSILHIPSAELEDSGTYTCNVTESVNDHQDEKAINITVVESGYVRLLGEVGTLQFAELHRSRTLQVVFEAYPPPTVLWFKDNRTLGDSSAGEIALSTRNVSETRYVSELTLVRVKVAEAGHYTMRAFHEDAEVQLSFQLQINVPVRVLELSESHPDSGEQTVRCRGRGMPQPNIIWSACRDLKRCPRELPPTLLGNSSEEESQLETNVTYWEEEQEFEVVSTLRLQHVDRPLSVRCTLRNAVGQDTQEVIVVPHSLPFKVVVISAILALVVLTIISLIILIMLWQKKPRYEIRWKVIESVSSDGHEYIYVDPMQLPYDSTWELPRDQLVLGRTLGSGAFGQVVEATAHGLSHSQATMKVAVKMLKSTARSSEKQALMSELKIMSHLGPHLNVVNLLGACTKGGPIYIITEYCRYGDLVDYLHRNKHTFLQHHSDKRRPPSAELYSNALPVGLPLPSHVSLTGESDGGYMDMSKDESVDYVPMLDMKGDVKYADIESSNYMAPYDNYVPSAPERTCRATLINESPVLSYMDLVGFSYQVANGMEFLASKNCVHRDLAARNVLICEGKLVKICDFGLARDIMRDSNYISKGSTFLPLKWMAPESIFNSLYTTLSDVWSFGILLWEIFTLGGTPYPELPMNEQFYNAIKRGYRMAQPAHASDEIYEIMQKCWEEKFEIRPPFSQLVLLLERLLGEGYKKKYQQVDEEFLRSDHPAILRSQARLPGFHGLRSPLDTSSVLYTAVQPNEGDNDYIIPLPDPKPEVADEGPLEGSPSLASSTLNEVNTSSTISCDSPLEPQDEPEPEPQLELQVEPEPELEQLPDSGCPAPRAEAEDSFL

[23] = molecular target: Proto-oncogene tyrosine-protein kinase Src (Homo sapiens, UniProt P12931); test: Inhibition of recombinant c-Src (unknown origin) using poly (Glu,Tyr) 4:1 as substrate after 60 mins by ELISA
BaF3 [24] = test: Antiproliferative activity against mouse BAF3 cells expressing TEL-FGFR4 fusion protein after 72 hrs by CCK8/SRB assay; type: functional, cell-based; details: BaF3, 72 h; how it was run: as §1
[25] = molecular target: Proto-oncogene tyrosine-protein kinase receptor Ret (Homo sapiens, UniProt P07949); test: Inhibition of recombinant RET (unknown origin) using poly (Glu,Tyr) 4:1 as substrate after 60 mins by ELISA
[26] = molecular target: Fibroblast growth factor receptor 2 (Homo sapiens, UniProt P21802); test: Inhibition of recombinant FGFR2 (unknown origin) using poly (Glu,Tyr) 4:1 as substrate after 60 mins by ELISA
NCI-H1581 [27] = test: Antitumor activity against FGFR1-amplified human NCI-H1581 cells xenografted in nude mouse assessed as tumor growth inhibition at 5 mg/kg, po qd administered for 10 days and measured on day 10 post last dose relative to vehicle-treated control; type: functional; details: 240 h, read-out: TGI; how it was run: as §2

SMILES: CN1CCN(Cc2ccc(NC(=O)c3ccc(F)c(C#Cc4cncc5ccccc45)c3)cc2C(F)(F)F)CC1
- IC50 (KG-1): 27.8 nM
- IC50 [1]: 5.5 nM

SMILES: Cc1ccc(C(=O)Nc2ccc(CN3CCN(C)CC3)c(C(F)(F)F)c2)cc1C#Cc1cncc(NC(C)C)c1
- IC50 (KG-1): 84.5 nM
- IC50 [1]: 59.9 nM

SMILES: COc1cc(CCc2cc(NC(=O)c3ccc(N4C[C@@H](C)N[C@@H](C)C4)cc3)n[nH]2)cc(OC)c1 [FEXAGRATINIB]
- inhibition in vivo at 20 mg/kg (NCI-H1581 [2]): 79.5%

SMILES: Cc1ccc(C(=O)Nc2ccc(CN3CCN(C)CC3)c(C(F)(F)F)c2)cc1C#Cc1cncc(N2CCOCC2)c1
- IC50 (KG-1): 24.3 nM
- IC50 [1]: 89.9 nM

SMILES: CN1CCN(Cc2ccc(NC(=O)c3ccc(C(F)(F)F)c(C#Cc4cncc5ccccc45)c3)cc2C(F)(F)F)CC1
- IC50 (KG-1): > 500 nM
- IC50 [3]: > 100 nM

SMILES: Cc1ccc(C(=O)Nc2ccc(CN3CCN(C)CC3)c(C(F)(F)F)c2)cc1C#Cc1cncc(N2CCCC2)c1
- IC50 (KG-1): 119 nM
- IC50 [1]: 108 nM

SMILES: CN1CCN(Cc2ccc(NC(=O)c3cccc(C#Cc4cncc5ccccc45)c3)cc2C(F)(F)F)CC1
- IC50 (KG-1): 67.6 nM
- IC50 [1]: 2.5 nM

SMILES: CN1CCN(Cc2ccc(NC(=O)c3ccnc(C#Cc4cncc5ccccc45)c3)cc2C(F)(F)F)CC1
- IC50 (KG-1): 427 nM
- IC50 [1]: 6.5 nM

SMILES: Cc1ccc(C(=O)Nc2ccc(CN3CCN(C)CC3)c(C(F)(F)F)c2)cc1C#Cc1cnc2cccnn12 [PONATINIB]
- IC50 (KG-1): 17.2 nM
- IC50 (SNU-16 [4]): 33.6 nM
- inhibition in vivo at 30 mg/kg (SNU-16 [5]): 75.3%
- IC50 (RT-112): 736 nM
- IC50 (BaF3 [6]): 71.5 nM
- IC50 (NCI-H1581 [7]): 194 nM
- IC50 [8]: 1.9 nM

SMILES: CN1CCN(Cc2ccc(NC(=O)c3cc(C#Cc4cncc5ccccc45)ccn3)cc2C(F)(F)F)CC1
- IC50 (KG-1): > 500 nM

SMILES: CN1CCN(Cc2ccc(NC(=O)c3ccc(Cl)c(C#Cc4cncc(N5CCOCC5)c4)c3)cc2C(F)(F)F)CC1
- IC50 (KG-1): 7.5 nM
- inhibition [9]: Dose-dependent effect
- IC50 [1]: 48.7 nM
- IC50 (SNU-16 [4]): 26.4 nM
- inhibition in vivo at 20 mg/kg (SNU-16 [10]): 93.9%
- IC50 (BaF3 [11]): 37.2 nM
- IC50 [12]: 5.6 nM
- IC50 [3]: 0.5 nM
- IC50 [13]: > 100 nM
- IC50 (RT-112): 514 nM
- inhibition [14]: Dose-dependent effect
- IC50 [15]: 5.5 nM
- IC50 [16]: 62.7 nM
- AUC(0-t) at 24 h [17]: 11400 ng·h/mL
- inhibition in vivo at 20 mg/kg (NCI-H1581 [2]): 73.4%
- IC50 [18]: 23.2 nM
- inhibition [19]: Dose-dependent effect
- IC50 [20]: 1 nM
- IC50 (BaF3 [6]): 33.4 nM
- IC50 (BaF3 [21]): 489 nM
- IC50 [22]: 5.5 nM
- IC50 (NCI-H1581 [7]): 57 nM
- IC50 [8]: 7.5 nM
- IC50 [23]: 10.8 nM
- IC50 (BaF3 [24]): 131 nM
- IC50 [25]: 1.3 nM
- IC50 [26]: 0.3 nM
- inhibition in vivo at 5 mg/kg (NCI-H1581 [27]): 8.3%

SMILES: CN1CCN(Cc2ccc(NC(=O)c3ccnc(C#Cc4cncc5ccccc45)n3)cc2C(F)(F)F)CC1
- IC50 (KG-1): > 500 nM

SMILES: COc1cncc(C#Cc2cc(C(=O)Nc3ccc(CN4CCN(C)CC4)c(C(F)(F)F)c3)ccc2C)c1
- IC50 (KG-1): 125 nM
- IC50 [1]: 110 nM
- IC50 [3]: 12.8 nM

SMILES: CN1CCN(Cc2ccc(NC(=O)c3cncc(C#Cc4cncc5ccccc45)c3)cc2C(F)(F)F)CC1
- IC50 (KG-1): > 500 nM
- IC50 [1]: 2.6 nM

SMILES: CC(C)c1ccc(C(=O)Nc2ccc(CN3CCN(C)CC3)c(C(F)(F)F)c2)cc1C#Cc1cncc2ccccc12
- IC50 [3]: > 100 nM

SMILES: CN1CCN(Cc2ccc(NC(=O)c3ccc(Cl)c(C#Cc4cncc5ccccc45)c3)cc2C(F)(F)F)CC1
- IC50 (KG-1): 88.2 nM
- IC50 [1]: 91.4 nM

SMILES: Cc1ccc(C(=O)Nc2ccc(CN3CCN(C)CC3)c(C(F)(F)F)c2)cc1C#Cc1cncc2c1ccn2C
- IC50 (KG-1): 10 nM
- IC50 [1]: 63.5 nM

SMILES: Cc1ccc(C(=O)Nc2ccc(CN3CCN(C)CC3)c(C(F)(F)F)c2)cc1C#Cc1cncc2[nH]ccc12
- IC50 (KG-1): 490 nM
- IC50 [1]: > 100 nM

SMILES: CN1CCN(Cc2ccc(NC(=O)c3cccc(C#Cc4cncc5ccccc45)n3)cc2C(F)(F)F)CC1
- IC50 [3]: > 100 nM

SMILES: CCN(CC)c1cncc(C#Cc2cc(C(=O)Nc3ccc(CN4CCN(C)CC4)c(C(F)(F)F)c3)ccc2C)c1
- IC50 (KG-1): 58.3 nM
- IC50 [1]: 105 nM

SMILES: Cc1ccc(C(=O)Nc2ccc(CN3CCN(C)CC3)c(C(F)(F)F)c2)cc1C#Cc1cncc(N2CCN(C)CC2)c1
- IC50 (KG-1): 21.7 nM
- IC50 [1]: 21.8 nM
- IC50 [3]: 5.7 nM

SMILES: Cc1ccc(C(=O)Nc2ccc(CN3CCN(C)CC3)c(C(F)(F)F)c2)cc1C#Cc1cncc2ccccc12
- IC50 (KG-1): 175 nM
- IC50 [1]: 79.1 nM
- IC50 [3]: 1.2 nM

SMILES: COc1ccc(C(=O)Nc2ccc(CN3CCN(C)CC3)c(C(F)(F)F)c2)cc1C#Cc1cncc2ccccc12
- IC50 (KG-1): > 500 nM
